In ChEMBL document CHEMBL1126975 (J Med Chem, 1993):

Experiments:
[1] = biological target: T1, Amine oxidase [flavin-containing] A (Rattus norvegicus, UniProt P21396); experiment: In vitro inhibitory activity on rat brain by monoamine oxidase A (MAO-A)
T1 sequence (P21396 whole entry): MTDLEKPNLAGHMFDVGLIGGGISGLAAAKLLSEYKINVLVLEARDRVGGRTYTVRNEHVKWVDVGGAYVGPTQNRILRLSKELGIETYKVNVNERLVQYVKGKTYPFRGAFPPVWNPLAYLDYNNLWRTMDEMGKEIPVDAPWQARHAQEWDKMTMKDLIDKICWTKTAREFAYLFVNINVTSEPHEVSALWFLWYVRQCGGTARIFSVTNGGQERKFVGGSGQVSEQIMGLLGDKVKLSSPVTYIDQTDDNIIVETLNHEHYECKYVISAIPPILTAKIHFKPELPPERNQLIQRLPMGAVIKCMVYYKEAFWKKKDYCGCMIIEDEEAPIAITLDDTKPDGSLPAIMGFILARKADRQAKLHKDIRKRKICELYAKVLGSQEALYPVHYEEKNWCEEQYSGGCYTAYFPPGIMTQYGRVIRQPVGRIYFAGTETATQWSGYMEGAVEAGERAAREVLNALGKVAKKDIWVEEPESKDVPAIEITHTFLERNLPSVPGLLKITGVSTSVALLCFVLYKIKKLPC
In short: (§1)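 Radiochemical assay at 37 °C, pH 7.4: MAO A with 10 μM [14C]5-HT, MAO B with 5 μM [14C]PEA. Drug preincubated 20 min with enzyme. Three experiments in duplicate.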

[2] = biological target: T2, Amine oxidase [flavin-containing] B (Rattus norvegicus, UniProt P19643); experiment: In vitro inhibitory activity on rat brain MAO-B.; in short: as §1
T2 sequence (P19643 whole entry): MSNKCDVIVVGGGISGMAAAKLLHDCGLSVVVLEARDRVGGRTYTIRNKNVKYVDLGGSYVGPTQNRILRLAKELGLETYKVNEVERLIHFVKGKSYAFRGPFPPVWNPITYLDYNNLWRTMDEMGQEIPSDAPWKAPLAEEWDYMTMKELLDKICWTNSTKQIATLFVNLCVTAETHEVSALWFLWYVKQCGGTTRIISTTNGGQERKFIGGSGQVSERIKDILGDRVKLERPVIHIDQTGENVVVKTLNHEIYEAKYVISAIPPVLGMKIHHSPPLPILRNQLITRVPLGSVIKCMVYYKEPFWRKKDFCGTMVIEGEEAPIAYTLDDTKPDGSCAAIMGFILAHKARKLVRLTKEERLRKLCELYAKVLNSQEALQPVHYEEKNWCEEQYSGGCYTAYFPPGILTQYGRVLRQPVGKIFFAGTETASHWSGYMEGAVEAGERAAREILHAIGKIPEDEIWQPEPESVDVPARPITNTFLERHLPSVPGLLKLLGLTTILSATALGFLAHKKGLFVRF

[3] = biological target: T2, Amine oxidase [flavin-containing] B; experiment: Ex-Vivo Time course of evaluation for the percentage inhibition of MAO-B for 4 hr at single dose 5 mg/kg through oral gavage; assay type: organism-based; set-up: dose 5 mg/kg, route oral
In short: (§2)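 Fasted male Sprague-Dawley rats (150 g) dosed orally by gavage, drug suspended in Tween 80 plus 0.5% methylcellulose; vehicle controls. The 100 mg/kg arm was dosed daily for 9 days. Four rats per time point; brains frozen and homogenized in 0.1 M phosphate pH 7.4. Assayed at 37 °C with 8 μM [14C]PEA for 1 min; toluene/ethyl acetate extraction. Percent inhibition vs control, mean ± SEM.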

[4] = biological target: T2, Amine oxidase [flavin-containing] B; experiment: Ex-Vivo percentage inhibition of MAO-B after 24 hr single 5 mg/kg dose by oral gavage; assay type: organism-based; set-up: dose 5 mg/kg, route oral
In short: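 Ex vivo oral gavage in fasted male Sprague-Dawley rats (Tween 80 / 0.5% methylcellulose), four rats per group. Brain homogenate taken 24 h after dosing. MAO B assayed with 8 μM [14C]PEA, 1 min at 37 °C; percent inhibition vs vehicle control.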

[5] = biological target: T2, Amine oxidase [flavin-containing] B; experiment: Ex-Vivo Time course of evaluation for the percentage inhibition of MAO-B for 48 hr at single dose 5 mg/kg through oral gavage; assay type: organism-based; set-up: dose 5 mg/kg, route oral; in short: as §2
[6] = biological target: T2, Amine oxidase [flavin-containing] B; experiment: Ex-Vivo Time course of evaluation for the percentage inhibition of MAO-B for 1 hr at single dose 5 mg/kg through oral gavage; assay type: organism-based; set-up: dose 5 mg/kg, route oral; in short: as §2
[7] = biological target: T2, Amine oxidase [flavin-containing] B; experiment: Ex-Vivo Time course of evaluation for the percentage inhibition of MAO-B for 0.5 hr at single dose 5 mg/kg through oral gavage; assay type: organism-based; set-up: dose 5 mg/kg, route oral; in short: as §2

SMILES | IC50 [1] [µM] | IC50 [2] [µM] | inhibition at 5 mg/kg [3] [%] | inhibition at 5 mg/kg [4] [%] | inhibition at 5 mg/kg [5] [%] | inhibition at 5 mg/kg [6] [%] | inhibition at 5 mg/kg [7] [%]
COc1ccc(COc2ccc(C3=NN(CCC#N)C(=O)CO3)cc2)cc1 | 45 | 0.088 |  |  |  |  | 
N#CCCN1N=C(c2ccc(OCc3ccc(Cl)cc3)cc2)OCC1=O | 3.4 | 0.1 |  |  |  |  | 
COc1ccc(COc2ccc(-c3nn(CCC#N)c(=O)o3)cc2)cc1 | 16 | 0.027 |  |  |  |  | 
N#CCCN1N=C(c2ccc(OCc3cccc(Cl)c3)cc2)OCC1=O | 13 | 0.013 |  |  |  |  | 
N#CCCn1nc(-c2ccc(OCc3ccc(Cl)cc3)cc2)oc1=S | 2.7 | 0.69 |  |  |  |  | 
N#CCCN1N=C(c2ccc(OCc3ccccc3)cc2)OCC1=O | 160 | 0.018 | 22 | 23 | 16 | 31 | 21
N#CCCn1nc(-c2ccc(OCc3ccccc3)cc2)sc1=S | 160 | 0.016 | 8 | 8 | 10 | 18 | 27
COc1ccc(COc2ccc(-c3nn(CCC#N)c(=S)o3)cc2)cc1 | 4.8 | 0.91 |  |  |  |  | 
Cc1ccc(COc2ccc(-c3nn(CCC#N)c(=S)o3)cc2)cc1 | 10 | 0.4 |  |  |  |  | 

Further molecules by falling IC50 [1], results first:

IC50 [1] [µM] | IC50 [2] [µM] | inhibition at 5 mg/kg [3] [%] | inhibition at 5 mg/kg [4] [%] | inhibition at 5 mg/kg [5] [%] | inhibition at 5 mg/kg [6] [%] | inhibition at 5 mg/kg [7] [%] | SMILES
250 | 0.32 |  |  |  |  |  | Cc1ccc(COc2ccc(C3=NN(CCC#N)C(=O)CO3)cc2)cc1
45 | 0.008 | 45 | 15 | 9 | 52 | 44 | N#CCCn1nc(-c2ccc(OCc3ccccc3)cc2)sc1=O
40 | 0.031 |  |  |  |  |  | Cc1cccc(COc2ccc(C3=NN(CCC#N)C(=O)CO3)cc2)c1
32 | 0.068 |  |  |  |  |  | COc1cccc(COc2ccc(C3=NN(CCC#N)C(=O)CO3)cc2)c1
25 | 0.14 | 5 | -4 | 9 | 3 | 12 | N#CCCN1N=C(c2ccc(OCc3ccccc3)cc2)OCC1=S
20 | 0.008 | 15 | -3 | -3 | 16 | 6 | Cc1cccc(COc2ccc(-c3nn(CCC#N)c(=O)o3)cc2)c1
14 | 0.066 |  |  |  |  |  | Cc1cccc(COc2ccc(-c3nn(CCC#N)c(=S)o3)cc2)c1
11 | 5.5 |  |  |  |  |  | N#CCCn1nc(-c2ccc(OCc3ccc([N+](=O)[O-])cc3)cc2)oc1=O
11 | 0.16 |  |  |  |  |  | N#CCCn1nc(-c2ccc(OCc3cccc(Cl)c3)cc2)oc1=S
8.1 | 0.1 |  |  |  |  |  | COc1cccc(COc2ccc(-c3nn(CCC#N)c(=S)o3)cc2)c1
2.6 | 4.3 |  |  |  |  |  | N#CCCn1nc(-c2ccc(OCc3ccc([N+](=O)[O-])cc3)cc2)oc1=S
2 | 0.3 |  |  |  |  |  | N#CCCN1N=C(c2ccc(OCc3ccc([N+](=O)[O-])cc3)cc2)OCC1=O
